Measured values published in publication PMC10392308 (Journal of Enzyme Inhibition and Medicinal Chemistry, 2023).
Values after ≈ are worked out from the molar mass of the structure shown.

Key:
[1] = Water solubility determination using HPLC; type: physicochemical; conditions: 37 °C, thermodynamic from solid
Summary of the method: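 […] were sonicated 10 min at 37 °C. After standing 1 h, the clear upper liquid was membrane-filtered and injected on HPLC. Water solubility was calculated from peak area using the regression equation.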

[2] = tested on: AGS; assay: MTT antiproliferative assay, AGS; type: cell-based; conditions: Homo sapiens, 48 h, read-out: IC50 values, AGS, MTT, 48 h
[3] = tested on: HCT-116; assay: MTT antiproliferative assay, HCT-116; type: cell-based; conditions: Homo sapiens, HCT-116, 48 h, read-out: IC50 values, HCT-116, MTT, 48 h
[4] = tested on: MGC-803 cells; assay: Cell cycle analysis with flow cytometry; type: cell-based, human; conditions: for Cells in G1 phase: DMSO 64.36%; for Phase in which the cell cycle is blocked: MGC-803, 18 h; for Cells in S phase: DMSO 20.59%
[5] = tested on: MGC-803 cells; assay: Apoptosis assay with flow cytometry; type: cell-based, human; conditions: MGC-803, 18 h, highest value reached; blank control 8.2
[6] = tested on: VEGF; assay: ELISA for the expression of VEGF in MGC-803 cells; type: cell-based, human; conditions: for Effect on the expression of VEGF: MGC-803, 0.1, 0.5, 1 µM, hypoxia or not
Summary of the method: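 The hypoxia arm used 100 µM CoCl2·6H2O (1% O2) and was run beside 21% O2 cultures. MGC-803 cells were exposed 24 h to test compound at 0.1, 0.5 or 1 µM, with a 0.1% DMSO blank and a positive control. Supernatants were spun at 1000 × g for 20 min at 4 °C, and VEGF was quantified by human VEGF ELISA kit.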

[7] = tested on: MMP-9; assay: ELISA for the expression of MMP-9 in MGC-803 cells; type: cell-based, human; conditions: for MMP-9 expression: control 18.6 ng/ml; for Effect on the expression of MMP-9: MGC-803, 0.1, 0.5, 1 µM
[8] = tested on: HCT116 cancer cells; assay: In vivo anticancer effect in nude mice inoculated with HCT116 cells; design: species or system Balb/c nude mice; conditions: for Tumour weight / Tumour volume at the end of the administration: compound 2 2.5 and 1 mg/kg, 5-FU 10 mg/kg; for Tumour weight: p < 0.001 vs control; for Tumour volume at the end of the administration: p < 0.01 vs control; for Tumour growth inhibition rate: by tumour weight
Summary of the method: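 Female Balb/c nude mice, 8 weeks old, received 0.1 ml of 1 × 10^8/mL HCT116 cells in the right armpit, six mice per group. At about 100 mm3 tumour, dosing began: i.p., 5 ml/kg, once every two days, vehicle 5% DMSO in soybean oil, with a vehicle group and a 5-FU group. Body weight and tumour diameters were taken every 3 d, with volume = A×B²/2. Inhibition = (1 − mean treated/control tumour weight) × 100%.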

[9] = tested on: TNF-α; assay: ELISA detection of TNF-α in tumour mice; type: in vivo, nude mice; conditions: serum, compound 2 1 and 2.5 mg/kg, 5-FU 10 mg/kg, vs control
Summary of the method: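 HCT116 xenografts (1×10^8 cells/mL, 0.1 ml, right armpit) in 8-week-old female Balb/c nude mice, six per group. Test compound given i.p. in 5% DMSO/soybean oil (5 ml/kg) from ~100 mm3 tumours for 20 days. At sacrifice, serum held 2 h, spun 1000 × g for 20 min, stored −80 °C. TNF-α measured by mouse ELISA kit, six sera per group, triplicate wells.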

[10] = tested on: tumour tissue; assay: Haematoxylin-eosin staining; type: in vivo, nude mice; conditions: compound 2 1 and 2.5 mg/kg, 5-FU 10 mg/kg; vs control group
Summary of the method: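 Female Balb/c nude mice (8 weeks) bore HCT116 xenografts from 1×10^8 cells/mL, 0.1 ml in the right armpit, six per group. Dosing was i.p. in 5% DMSO/soybean oil at 5 ml/kg, starting at ~100 mm3, for 20 days, with vehicle controls. Tumours collected after sacrifice and stained with haematoxylin-eosin; nuclei blue, cytoplasm red.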

[11] = tested on: VEGF; assay: Immunohistochemical detection of VEGF expression in tumour tissue; type: in vivo, nude mice; conditions: compound 2 1 and 2.5 mg/kg, 5-FU 10 mg/kg; p < 0.0001 vs control
[12] = tested on: zebrafish embryos; assay: Zebrafish embryonic acute toxicity test; type: in vivo
Summary of the method: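 Normally developed embryos at 6 hpf were placed in 24-well plates, six per well, and exposed for three days to test compound at 0.1, 0.15, 0.2, 0.3 and 0.5 μM, with a 0.5% DMSO blank. Hatching (shell without membrane) and death (cardiac arrest) were scored every 24 h. Incubation rate = hatched/total embryos × 100%, and mortality = dead/total × 100%.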

[13] = tested on: zebrafish larvae; assay: Zebrafish adult fish; type: in vivo; conditions: for Concentrations causing acute toxicity in zebrafish larvae: in vivo
Summary of the method: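 Normally developed larvae at 3 dpf were placed in 24-well plates, six per well, and exposed to test compound at 0.1, 0.2, 0.3, 0.4 and 0.5 μM. Mortality was recorded at 24 h and 72 h.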

CC1=C(O)C(=O)C=C2C1=CC=C1[C@@]2(C)CC[C@@]2(C)[C@@H]3C[C@](C)(C(=O)OCCCO)CC[C@]3(C)CC[C@]12C [Compound 2, 3-Hydroxypropyl (2 R,4aS,6aS,12bR,14aS,14bR)-10-hydroxy-2,4a,6a,9,12b,14a-hexamethyl-11-oxo-1,2,3,4,4a,5,6,6a,11,12b,13,14,14a,14b-tetradecahydropicene-2-carboxylate]
solubility at 1 h [1]: 11.8 µg/mL (≈ 23.2 µM)
IC50 [2]: 330 nM
IC50 [3]: 320 to 390 nM
Cells in G2 phase ([4]; 1 µM, 18 h, MGC-803, DMSO 15.05%): 37.01%
Cells in G1 phase ([4]; 1 µM, 18 h, MGC-803): 44.77%
Phase in which the cell cycle is blocked [4]: G2 phase
Overall apoptosis rate (early apoptosis + late apoptosis) [5]: 13%
VEGF expression ([6]; CoCl2-induced hypoxia, 0.1 µM, control 568.1 pg/ml): 430.8 pg/mL
VEGF expression ([6]; CoCl2-induced hypoxia, 0.5 µM, control 568.1 pg/ml): 397.5 pg/mL
VEGF expression ([6]; CoCl2-induced hypoxia, 1 µM, control 568.1 pg/ml): 328.8 pg/mL
Effect on the expression of VEGF [6]: inhibited the expression of VEGF in a concentration-dependent manner
VEGF expression ([6]; normal oxygen conditions, 0.1 µM, control 531.5 pg/ml): 514.1 pg/mL
VEGF expression ([6]; normal oxygen conditions, 0.5 µM, control 531.5 pg/ml): 398.1 pg/mL
VEGF expression ([6]; normal oxygen conditions, 1 µM, control 531.5 pg/ml): 352.1 pg/mL
MMP-9 expression ([7]; MGC-803, 0.5 µM): 10.04 ng/mL
MMP-9 expression ([7]; MGC-803, 1 µM): 9.64 ng/mL
Effect on the expression of MMP-9 [7]: inhibited the expression of MMP-9 in MGC-803 cells in a concentration-dependent manner
Body weight during the treatment period ([8]; 1 mg/kg): no significant changes of body weight
Body weight during the treatment period ([8]; 2.5 mg/kg): downward trend
Mental state of the mice ([8]; 2.5 mg/kg): depressed
Tumour weight [8]: significantly lower than that in the control group
Tumour volume at the end of the administration [8]: significantly smaller than that of the control
Tumour growth inhibition rate ([8]; high-dose 2.5 mg/kg intraperitoneally): 55.82%
Tumour growth inhibition rate ([8]; low-dose 1 mg/kg intraperitoneally): 50.83%
TNF-α content of tumour mice [9]: decreased the TNF-α content significantly in a dose-dependent manner
Morphological changes in tumour tissue (HE) [10]: tumour tissue structure was seriously damaged and the cell necrosis was obvious
VEGF expression in tumour tissue (immunohistochemistry) [11]: downregulated the VEGF expression significantly
Acute toxicity for zebrafish embryos ([12]; 0.1 μM): no acute toxicity
Incubation (hatching) rate of zebrafish embryos ([12]; 0.15 μM): 25%
Hatching of zebrafish eggs ([12]; 0.2 μM): no eggs hatched
Death rate of zebrafish embryos ([12]; 0.5 μM, on the first day): 100%
Mortality of zebrafish embryos ([12]; 0.5 μM, on the fourth day): 100%
100% mortality concentration ([13]; zebrafish larvae, exposed for 72 h): 0.1 µM
Concentrations causing acute toxicity in zebrafish larvae [13]: higher than 0.1 μM

CC1=C(O)C(=O)C=C2C1=CC=C1[C@@]2(C)CC[C@@]2(C)[C@@H]3C[C@](C)(C(=O)O)CC[C@]3(C)CC[C@]12C [celastrol, Celastrol, reference compound]
solubility at 1 h [1]: 6.2 µg/mL (≈ 13.8 µM)
Cells in S phase ([4]; 0.1 µM, 18 h, MGC-803): 19.18%
Cells in S phase ([4]; 1 µM, 18 h, MGC-803): 29.41%
Cells in G1 phase ([4]; 1 µM, 18 h, MGC-803): 52.96%
Phase in which the cell cycle is blocked [4]: S phase
Overall apoptosis rate (early apoptosis + late apoptosis) [5]: 9.8%
Effect on the expression of VEGF [6]: inhibited the expression of VEGF in a concentration-dependent manner
Effect on the expression of MMP-9 [7]: inhibited the expression of MMP-9 in MGC-803 cells in a concentration-dependent manner
Death rate of zebrafish embryos ([12]; 0.2 μM): 50%
Incubation (hatching) rate of zebrafish embryos ([12]; 0.3 or 0.5 μM): zero
Incubation (hatching) rate of zebrafish embryos ([12]; exposure concentrations of 0.1, 0.15, and 0.2 μM): more than 75%
Concentrations causing acute toxicity in zebrafish larvae [13]: higher than 0.1 μM

CC1=C(O)C(=O)C=C2C1=CC=C1[C@@]2(C)CC[C@@]2(C)[C@@H]3C[C@](C)(C(=O)OCCCCO)CC[C@]3(C)CC[C@]12C [Compound 3, 4-Hydroxybutyl (2 R,4aS,6aS,12bR,14aS,14bR)-10-hydroxy-2,4a,6a,9,12b,14a-hexamethyl-11-oxo-1,2,3,4,4a,5,6,6a,11,12b,13,14,14a,14b-tetradecahydropicene-2-carboxylate]
IC50 [3]: 320 to 390 nM

O=c1[nH]cc(F)c(=O)[nH]1 [5-FU, 5-fluorouracil, reference compound]
Tumour growth inhibition rate ([8]; 10 mg/kg intraperitoneally): 37.02%
Tumour weight [8]: significantly lower than that in the control group
Tumour volume at the end of the administration [8]: significantly smaller than that of the control
TNF-α content of tumour mice [9]: increased the TNF-α content significantly
Morphological changes in tumour tissue (HE) [10]: tumour tissue structure was seriously damaged and the cell necrosis was obvious
VEGF expression in tumour tissue (immunohistochemistry) [11]: downregulated the VEGF expression significantly
